Values after ≈ are worked out from the molar mass of the structure shown.
Key:
Format in all cases: functional
Borrelia spielmanii [1] = test: Antimicrobial activity against Borrelia spielmanii isolate PHap after 72 hrs by colorimetric assay; conditions: Borreliella spielmanii
Outline: (§1)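 Tested in microtiter trays preloaded with lyophilized antibiotics; clinical isolates were low-passage (10 to 20 passages). MIC was read by colorimetric assay after 72 h. MBC was defined as 100% killing in liquid medium at 72 h: aliquots from vials showing no growth were diluted 1:1,000 in BSK and checked for regrowth after 3 weeks of subculture. Values are medians of three independent experiments on separate days.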

Borrelia spielmanii [2] = test: Antimicrobial activity against Borrelia spielmanii isolate PAnz after 72 hrs by colorimetric assay; conditions: Borreliella spielmanii; outline: as §1
Borrelia spielmanii [3] = test: Antimicrobial activity against Borrelia spielmanii isolate PMew after 72 hrs by colorimetric assay; conditions: Borreliella spielmanii; outline: as §1
[4] = Antimicrobial activity against Borrelia burgdorferi B31 after 72 hrs by colorimetric assay; conditions: Borreliella burgdorferi; outline: as §1
Borrelia afzelii [5] = test: Antimicrobial activity against Borrelia afzelii isolate G1039 after 72 hrs by colorimetric assay; conditions: Borreliella afzelii, isolate G1039, 72 h; outline: as §1
Borrelia afzelii [6] = test: Antimicrobial activity against Borrelia afzelii isolate G600 after 72 hrs by colorimetric assay; conditions: Borreliella afzelii, isolate G600, 72 h; outline: as §1
[7] = Antimicrobial activity against Borrelia spielmanii A14S after 72 hrs by colorimetric assay; conditions: Borreliella spielmanii
Outline: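 Low-passage isolates (10 to 20 passages) grown in BSK medium were tested in microtiter trays precoated with lyophilized antimicrobials. MIC was read colorimetrically after 72 h. Independent experiments were run on three different days, and the MIC reported is the median of the three.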

Borrelia spielmanii [8] = test: Antimicrobial activity against Borrelia spielmanii isolate TIsar3 after 72 hrs by colorimetric assay; conditions: Borreliella spielmanii, isolate TIsar3, 72 h; outline: as §1
Borrelia garinii [9] = test: Antimicrobial activity against Borrelia garinii isolate M2094 after 72 hrs by colorimetric assay; conditions: Borreliella garinii, isolate M2094, 72 h; outline: as §1
Borrelia spielmanii [10] = test: Antimicrobial activity against Borrelia spielmanii isolate PJes after 72 hrs by colorimetric assay; conditions: Borreliella spielmanii; outline: as §1
Borrelia burgdorferi = test: Antimicrobial activity against Borrelia burgdorferi isolate LW2 after 72 hrs by colorimetric assay; conditions: Borreliella burgdorferi, isolate LW2, 72 h; outline: as §1
Borrelia afzelii [11] = test: Antimicrobial activity against Borrelia afzelii isolate FEM1 after 72 hrs by colorimetric assay; conditions: Borreliella afzelii, isolate FEM1, 72 h; outline: as §1
Borrelia garinii [12] = test: Antimicrobial activity against Borrelia garinii isolate PSth after 72 hrs by colorimetric assay; conditions: Borreliella garinii; outline: as §1
Borrelia garinii [13] = test: Antimicrobial activity against Borrelia garinii isolate G1 after 72 hrs by colorimetric assay; conditions: Borreliella garinii, isolate G1, 72 h; outline: as §1
Borrelia spielmanii [14] = test: Antimicrobial activity against Borrelia spielmanii isolate PMai after 72 hrs by colorimetric assay; conditions: Borreliella spielmanii; outline: as §1
Borrelia = test: Antimicrobial activity against Borrelia clinical isolate after 72 hrs by colorimetric assay; conditions: for MIC90: Borrelia, 72 h; outline: as §1
Borrelia spielmanii [15] = test: Antimicrobial activity against Borrelia spielmanii isolate PSig2 after 72 hrs by colorimetric assay; conditions: Borreliella spielmanii, isolate PSig2, 72 h; outline: as §1
Borrelia spielmanii [16] = test: Antimicrobial activity against Borrelia spielmanii isolate PC-Eq17 after 72 hrs by colorimetric assay; conditions: Borreliella spielmanii, isolate PC-Eq17, 72 h; outline: as §1
Borrelia spielmanii [17] = test: Antimicrobial activity against Borrelia spielmanii isolate TIsar2 after 72 hrs by colorimetric assay; conditions: Borreliella spielmanii, isolate TIsar2, 72 h; outline: as §1
Staphylococcus aureus = test: Antimicrobial activity against Staphylococcus aureus ATCC 29213 after 72 hrs by colorimetric assay; conditions: ATCC 29213, 72 h
Outline: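 Quality-control MIC followed the CLSI method with two changes: BSK medium was used, and the antibiotic-medium preparation was preincubated for 48 h before testing. Tests were run on three different days, and the MIC reported is the median of the three.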

Compound | MBC (Borrelia spielmanii [1]) [µg/mL] | MIC (Borrelia spielmanii [1]) [µg/mL] | MBC (Borrelia spielmanii [2]) [µg/mL] | MIC (Borrelia spielmanii [2]) [µg/mL] | MBC (Borrelia spielmanii [3]) [µg/mL] | MIC (Borrelia spielmanii [3]) [µg/mL] | MBC [4] [µg/mL] | MIC [4] [µg/mL] | MBC (Borrelia afzelii [5]) [µg/mL] | MIC (Borrelia afzelii [5]) [µg/mL] | MBC (Borrelia afzelii [6]) [µg/mL] | MIC (Borrelia afzelii [6]) [µg/mL] | MBC [7] [µg/mL] | MIC [7] [µg/mL] | MBC (Borrelia spielmanii [8]) [µg/mL] | MIC (Borrelia spielmanii [8]) [µg/mL] | MBC (Borrelia garinii [9]) [µg/mL] | MIC (Borrelia garinii [9]) [µg/mL] | MBC (Borrelia spielmanii [10]) [µg/mL] | MIC (Borrelia spielmanii [10]) [µg/mL] | further results
CO/N=C(\C(=O)N[C@@H]1C(=O)N2C(C(=O)O)=C(COC(N)=O)CS[C@H]12)c1ccco1 [CEFUROXIME] | > 8 | 0.25 (≈ 0.589 µM) | > 8 | 0.125 (≈ 0.295 µM) | > 8 | 0.125 (≈ 0.295 µM) | > 8 | 0.125 (≈ 0.295 µM) | 8 (≈ 18.9 µM) | 0.125 (≈ 0.295 µM) | 4 (≈ 9.43 µM) | 0.25 (≈ 0.589 µM) | 8 (≈ 18.9 µM) | 0.125 (≈ 0.295 µM) | 4 (≈ 9.43 µM) | 0.5 (≈ 1.18 µM) | > 8 | 0.125 (≈ 0.295 µM) | 8 (≈ 18.9 µM) | 0.125 (≈ 0.295 µM) | MBC (Borrelia burgdorferi): 8 µg/mL (≈ 18.9 µM); MIC (Borrelia burgdorferi): 0.125 µg/mL (≈ 0.295 µM); MBC (Borrelia afzelii [11]): > 8 µg/mL; MIC (Borrelia afzelii [11]): 0.5 µg/mL (≈ 1.18 µM); MBC (Borrelia garinii [12]): > 8 µg/mL; MIC (Borrelia garinii [12]): 0.125 µg/mL (≈ 0.295 µM); MBC (Borrelia garinii [13]): > 8 µg/mL; MIC (Borrelia garinii [13]): 0.125 µg/mL (≈ 0.295 µM); MBC (Borrelia spielmanii [14]): 8 µg/mL (≈ 18.9 µM); MIC (Borrelia spielmanii [14]): 0.125 µg/mL (≈ 0.295 µM); MBC90 (Borrelia): >8 µg/mL; MIC90 (Borrelia): 0.25 µg/mL (≈ 0.589 µM); MBC (Borrelia spielmanii [15]): 8 µg/mL (≈ 18.9 µM); MIC (Borrelia spielmanii [15]): 0.125 µg/mL (≈ 0.295 µM); MBC (Borrelia spielmanii [16]): > 8 µg/mL; MIC (Borrelia spielmanii [16]): 0.125 µg/mL (≈ 0.295 µM); MBC (Borrelia spielmanii [17]): 2 µg/mL (≈ 4.71 µM); MIC (Borrelia spielmanii [17]): 0.125 µg/mL (≈ 0.295 µM); MIC (Staphylococcus aureus): 2 µg/mL (≈ 4.71 µM)
CC[C@H]1OC(=O)[C@H](C)[C@@H](O[C@H]2C[C@@](C)(OC)[C@@H](O)[C@H](C)O2)[C@H](C)[C@@H](O[C@@H]2O[C@H](C)C[C@H](N(C)C)[C@H]2O)[C@](C)(OC)C[C@@H](C)C(=O)[C@H](C)[C@@H](O)[C@]1(C)O [CLARITHROMYCIN] | 0.5 (≈ 0.668 µM) | 0.0019 (≈ 0.00254 µM) | 1 (≈ 1.34 µM) | 0.0019 (≈ 0.00254 µM) | 1 (≈ 1.34 µM) | 0.0079 (≈ 0.0106 µM) | 2 (≈ 2.67 µM) | 0.0079 (≈ 0.0106 µM) | 1 (≈ 1.34 µM) | 0.0039 (≈ 0.00521 µM) | 0.5 (≈ 0.668 µM) | 0.0079 (≈ 0.0106 µM) | 1 (≈ 1.34 µM) | 0.0039 (≈ 0.00521 µM) | 1 (≈ 1.34 µM) | 0.0079 (≈ 0.0106 µM) | 1 (≈ 1.34 µM) | 0.0039 (≈ 0.00521 µM) | 0.5 (≈ 0.668 µM) | 0.0039 (≈ 0.00521 µM) | MBC (Borrelia burgdorferi): 4 µg/mL (≈ 5.35 µM); MIC (Borrelia burgdorferi): 0.0039 µg/mL (≈ 0.00521 µM); MBC (Borrelia afzelii [11]): 1 µg/mL (≈ 1.34 µM); MIC (Borrelia afzelii [11]): 0.0039 µg/mL (≈ 0.00521 µM); MBC (Borrelia garinii [12]): 2 µg/mL (≈ 2.67 µM); MIC (Borrelia garinii [12]): 0.0079 µg/mL (≈ 0.0106 µM); MBC (Borrelia garinii [13]): 1 µg/mL (≈ 1.34 µM); MIC (Borrelia garinii [13]): 0.0019 µg/mL (≈ 0.00254 µM); MBC (Borrelia spielmanii [14]): 0.5 µg/mL (≈ 0.668 µM); MIC (Borrelia spielmanii [14]): 0.0019 µg/mL (≈ 0.00254 µM); MBC90 (Borrelia): 1 µg/mL (≈ 1.34 µM); MIC90 (Borrelia): 0.0079 µg/mL (≈ 0.0106 µM); MBC (Borrelia spielmanii [15]): 1 µg/mL (≈ 1.34 µM); MIC (Borrelia spielmanii [15]): 0.0019 µg/mL (≈ 0.00254 µM); MBC (Borrelia spielmanii [16]): 1 µg/mL (≈ 1.34 µM); MIC (Borrelia spielmanii [16]): 0.0019 µg/mL (≈ 0.00254 µM); MBC (Borrelia spielmanii [17]): 0.5 µg/mL (≈ 0.668 µM); MIC (Borrelia spielmanii [17]): 0.0079 µg/mL (≈ 0.0106 µM); MIC (Staphylococcus aureus): 0.063 µg/mL (≈ 0.0842 µM)
C[C@H]1c2cccc(O)c2C(=O)C2=C(O)[C@]3(O)C(=O)C(C(N)=O)=C(O)[C@@H](N(C)C)[C@@H]3[C@@H](O)[C@@H]21.O [DOXYCYCLINE] | 16 | 0.0625 | 8 | 0.0625 | 16 | 0.5 | 16 | 0.25 | 4 | 0.125 | 2 | 0.25 | 16 | 0.125 | 8 | 0.125 | 16 | 0.25 | 8 | 0.125 | MBC (Borrelia burgdorferi): 32 µg/mL; MIC (Borrelia burgdorferi): 0.125 µg/mL; MBC (Borrelia afzelii [11]): 4 µg/mL; MIC (Borrelia afzelii [11]): 0.125 µg/mL; MBC (Borrelia garinii [12]): 32 µg/mL; MIC (Borrelia garinii [12]): 0.25 µg/mL; MBC (Borrelia garinii [13]): 16 µg/mL; MIC (Borrelia garinii [13]): 0.125 µg/mL; MBC (Borrelia spielmanii [14]): 8 µg/mL; MIC (Borrelia spielmanii [14]): 0.125 µg/mL; MBC90 (Borrelia): 16 µg/mL; MIC90 (Borrelia): 0.25 µg/mL; MBC (Borrelia spielmanii [15]): 8 µg/mL; MIC (Borrelia spielmanii [15]): 0.125 µg/mL; MBC (Borrelia spielmanii [16]): 16 µg/mL; MIC (Borrelia spielmanii [16]): 0.125 µg/mL; MBC (Borrelia spielmanii [17]): 16 µg/mL; MIC (Borrelia spielmanii [17]): 0.25 µg/mL; MIC (Staphylococcus aureus): 0.25 µg/mL

Source: ChEMBL document CHEMBL1629636, “In vitro susceptibility of Borrelia spielmanii to antimicrobial agents commonly used for treatment of Lyme disease” (2009)
